From ChEMBL document CHEMBL4118126, “An orally available, brain-penetrant CAMKK2 inhibitor reduces food intake in rodent model” (Bioorg Med Chem Lett, 2018)
≈ marks a conversion by molar mass, not a printed value.

Columns and labels:
[1] = target: Calcium/calmodulin-dependent protein kinase kinase 2 (Homo sapiens, UniProt Q96RR4); assay: Inhibition of full-length human GST-tagged CAMKK2 using 5FAM-AKPKGNKDYHLQTCCGSLAYRRR-amide as substrate preincubated for 30 mins followed by substrate addition measured after 120 mins by fluorescence polarization assay
Chain of Calcium/calmodulin-dependent protein kinase kinase 2 (Homo sapiens, UniProt Q96RR4) (Q96RR4 whole entry): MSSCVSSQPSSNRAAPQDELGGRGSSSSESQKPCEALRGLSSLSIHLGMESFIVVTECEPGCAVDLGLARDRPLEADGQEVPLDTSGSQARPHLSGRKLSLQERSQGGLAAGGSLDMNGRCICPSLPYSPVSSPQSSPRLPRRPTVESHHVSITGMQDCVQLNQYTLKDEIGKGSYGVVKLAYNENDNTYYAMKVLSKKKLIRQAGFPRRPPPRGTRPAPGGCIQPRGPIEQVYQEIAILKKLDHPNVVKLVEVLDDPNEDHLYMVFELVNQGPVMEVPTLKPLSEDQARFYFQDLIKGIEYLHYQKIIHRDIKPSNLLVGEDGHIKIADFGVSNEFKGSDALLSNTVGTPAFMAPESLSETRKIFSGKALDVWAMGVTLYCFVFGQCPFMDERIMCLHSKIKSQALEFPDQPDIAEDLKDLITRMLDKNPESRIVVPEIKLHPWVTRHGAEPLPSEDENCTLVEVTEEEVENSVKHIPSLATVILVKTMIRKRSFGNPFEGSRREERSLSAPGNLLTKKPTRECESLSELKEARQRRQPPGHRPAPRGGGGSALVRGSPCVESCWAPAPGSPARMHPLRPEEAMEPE

[2] = Solubility of the compound in pH 7.4 phosphate buffer saline after 1 hr by chemiluminescence nitrogen detection method; assay type: physicochemical; settings: phosphate buffered saline
Procedure, shortened: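 Kinetic solubility: 10 mM DMSO stock diluted 1:20 into 10 mM phosphate-buffered saline pH 7.4, equilibrated 1 h at RT, filtered, and filtrate quantified by calibrated flow-injection chemiluminescent nitrogen detection.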

[3] = target: Calcium/calmodulin-dependent protein kinase kinase 2 (Mus musculus, UniProt Q8C078); assay: Inhibition of CAMKK2 in mouse N39 cells assessed as decrease in AMPKalpha phosphorylation at T172 preincubated for 80 mins followed by […] addition by ELISA; assay type: cell-based
Chain of Calcium/calmodulin-dependent protein kinase kinase 2 (Mus musculus, UniProt Q8C078) (Q8C078 whole entry): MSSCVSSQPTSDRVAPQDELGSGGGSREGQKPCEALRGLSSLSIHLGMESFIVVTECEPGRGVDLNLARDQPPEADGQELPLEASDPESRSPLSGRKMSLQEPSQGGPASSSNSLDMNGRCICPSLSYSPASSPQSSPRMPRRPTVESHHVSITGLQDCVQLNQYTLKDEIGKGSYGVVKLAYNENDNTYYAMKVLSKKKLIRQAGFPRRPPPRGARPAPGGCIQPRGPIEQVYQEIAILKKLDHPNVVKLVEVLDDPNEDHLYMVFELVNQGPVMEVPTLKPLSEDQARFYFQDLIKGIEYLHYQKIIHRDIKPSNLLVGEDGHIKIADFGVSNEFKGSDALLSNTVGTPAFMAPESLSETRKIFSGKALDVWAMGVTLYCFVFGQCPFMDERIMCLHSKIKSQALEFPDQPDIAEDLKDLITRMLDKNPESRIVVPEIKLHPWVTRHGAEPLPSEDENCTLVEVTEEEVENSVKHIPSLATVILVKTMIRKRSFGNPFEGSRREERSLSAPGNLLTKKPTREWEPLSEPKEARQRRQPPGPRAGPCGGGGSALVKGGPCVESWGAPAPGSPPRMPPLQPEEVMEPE
Procedure, shortened: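 Mouse N39 cells seeded ~1000 cells/well, cultured overnight at 37°C, 5% CO2, then exposed to compound in DMSO for 80 min before ionomycin stimulation ([…] as added). Cells were lysed in extraction buffer for 30 min on ice, then diluted into ice-cold lysis buffer containing protease and phosphatase inhibitors for MSD read-out.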

SMILES	IC50 [1] [µM]	solubility at 1 h [2] [µM]	IC50 [3] [µM]
NC(=O)c1ccc2c(-c3ccc(C(=O)O)c(C4CCCC4)c3)c[nH]c2n1	1.26 to 10	> 205	
CC(C)c1cc(-c2c[nH]c3nc(C#N)ccc23)ccc1C(=O)O		> 172	6.31
NC(=O)c1ccc(-c2c[nH]c3ncc(-c4ccccc4OC(F)(F)F)cc23)cc1C1CCCC1		2 (≈ 0.931 µg/mL)	> 10
CS(=O)(=O)c1cccc(-c2cnc3[nH]cc(-c4ccc(C(=O)O)cc4)c3c2)c1		177 (≈ 69.5 µg/mL)	
c1ccc(-c2cnc3[nH]cc(-c4ccc(-c5nn[nH]n5)cc4)c3c2)cc1		276 (≈ 93.4 µg/mL)	
CC(C)c1cc(-c2c[nH]c3ncc(-c4ccccc4)cc23)ccc1C(=O)O		> 439	1.26
NC(=O)c1ccc(-c2c[nH]c3ncc(-c4ccccc4Oc4ccccc4)cc23)cc1		9 (≈ 3.65 µg/mL)	
NC(=O)c1ccc(-c2c[nH]c3ncc(-c4ccccc4O)cc23)cc1C1CCCC1		6 (≈ 2.38 µg/mL)	3.98
COc1ccccc1-c1cnc2[nH]cc(-c3ccc(C(N)=O)c(C4CCCC4)c3)c2c1		1 (≈ 0.412 µg/mL)	> 10
O=C(O)c1ccc(-c2c[nH]c3ncc(-c4ccccc4)cc23)cc1	0.2	82 (≈ 25.8 µg/mL)	
O=C(O)c1ccc(-c2c[nH]c3ncc(-c4ccccc4Oc4ccccc4)cc23)cc1		24 (≈ 9.75 µg/mL)	
CC(C)Cc1cc(-c2c[nH]c3ncc(-c4ccccc4)cc23)ccc1C(=O)O	0.00501 to 0.0251	333 (≈ 123 µg/mL)	
CC(C)c1cc(-c2c[nH]c3nc(C#N)ccc23)ccc1C(N)=O	1.26 to 10	14 (≈ 4.26 µg/mL)	
Cc1cc(-c2c[nH]c3ncc(-c4ccccc4)cc23)ccc1C(=O)O		100 (≈ 32.8 µg/mL)	
CS(=O)(=O)c1cccc(-c2cnc3[nH]cc(-c4ccc(C(N)=O)cc4)c3c2)c1		> 115	
N#CCc1ccccc1-c1cnc2[nH]cc(-c3ccc(C(N)=O)c(C4CCCC4)c3)c2c1		96 (≈ 40.4 µg/mL)	
NC(=O)c1ccc(-c2c[nH]c3ncc(-c4ccccc4Oc4ccccc4)cc23)cc1C1CCCC1		52 (≈ 24.6 µg/mL)	> 10
COC(=O)c1ccc(-c2c[nH]c3ncc(-c4ccccc4)cc23)cc1	1.26	5 (≈ 1.64 µg/mL)	

Other lines, results leading:

IC50 [1] [µM]	solubility at 1 h [2] [µM]	IC50 [3] [µM]	SMILES
	> 290	3.98	O=C(O)c1ccc(-c2c[nH]c3ncccc23)cc1C1CCCC1
	150 (≈ 57.4 µg/mL)	1.26	O=C(O)c1ccc(-c2c[nH]c3ncc(-c4ccccc4)cc23)cc1C1CCCC1 [GSK-650394]
	12 (≈ 5.39 µg/mL)		NC(=O)c1ccc(-c2c[nH]c3ncc(-c4ccccc4C(F)(F)F)cc23)cc1C1CCCC1
0.02	178 (≈ 60.9 µg/mL)		CCc1cc(-c2c[nH]c3ncc(-c4ccccc4)cc23)ccc1C(=O)O
	155 (≈ 51.4 µg/mL)	6.31	N#Cc1ccc2c(-c3ccc(C(=O)O)c(C4CCCC4)c3)c[nH]c2n1
2.51 to 10	235 (≈ 61.9 µg/mL)		N#Cc1ccc2c(-c3ccc(C(=O)O)cc3)c[nH]c2n1
1.26 to 10	7 (≈ 2.31 µg/mL)		N#Cc1ccc2c(-c3ccc(C(N)=O)c(C4CCCC4)c3)c[nH]c2n1
	> 279	> 10	Cc1ccc2c(-c3ccc(C(=O)O)c(C4CCCC4)c3)c[nH]c2n1
		> 10	CC(C)Oc1ccccc1-c1cnc2[nH]cc(-c3ccc(C(N)=O)c(C4CCCC4)c3)c2c1
	2 (≈ 0.849 µg/mL)	> 10	CN(C)c1ccccc1-c1cnc2[nH]cc(-c3ccc(C(N)=O)c(C4CCCC4)c3)c2c1
